Screening data from PubChem.
MPTP inh: mitochondrial permeability transition pore inhibitors, primary screen, biochemical, isolated mouse mitochondria, absorbance | Ca2+ swelling absorbance, 30 min | inhibition, % at 10 µM | 360,000 tested, 1.4% active;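 active means inhibition of 50% or more, scaled per plate between neutral and stimulator controls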;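 further: 0% = DMSO wells given calcium and 100% = 1 mM EGTA wells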
T cruzi inh: inhibitors of intracellular T. cruzi growth, primary screen, luminescence, NIH3T3 host cells; T. cruzi beta-gal in NIH3T3, 90 h; inhibition, % (concentration not given with the values); 300,000 tested, 1.4% active; AID 1885, 2009;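 active means mean inhibition across valid replicates above about 55%, limit read from the data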;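 further: signal also drops with host cell toxicity which is not excluded here; 0% = plate median of DMSO wells and 100% = zero luminescence signal; higher percent means less beta-gal luminescence so fewer parasites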
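Assay system: NIH/3T3 fibroblasts plus reporter T. cruzi. Amount: NIH/3T3 cells, 5,000 per well. Buffer or medium: DMEM, 2% fetal bovine serum. Doses: compound pinned at 50 nL/well, DMSO. Schedule: ≥90 h infection period, 3 h prior cell attachment. Signal: luminescent β-galactosidase signal after 60 min lysis. Read-out: parasite load inhibition, %.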
Lmaj promast: Leishmania major promastigote growth inhibition, primary screen; Leishmania major promastigotes, resazurin fluorescence viability; 200,000 tested, 9% active; inhibition, % at 10 µM; AID 1063, 2008; in the data active means inhibition above about 50%;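 further: promastigotes grown with compound for 44 hours at 28 °C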
Hep lipid drop: inhibitors of hepatocyte lipid droplet formation, primary screen, imaging, high-throughput imaging, BODIPY stain; AML12 mouse hepatocytes, oleate lipid droplets; 240,000 tested, 0.4% active; inhibition, % at 6.5 µM;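 active means lipid droplet intensity inhibited by at least 50%, with more than 500 cells counted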
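Assay system: AML12 mouse liver cells | Compound: 6.5 µM single-point dosing | Schedule: Overnight exposure | Technique: Fluorescence imaging, 20x objective, two fields per well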
Redox H2O2 prof: compounds producing H2O2 with reducing agent – biochemical, NIH compound library profiling, artefact control for MLSCN library redox annotation, primary screen | DTT-dependent redox cycling H2O2, phenol red/HRP absorbance; 100% = 100 µM peroxide control, 0% = buffer | activation, % at 10 µM | 200,000 tested, 0.03% active | AID 878, 2007;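 active means activation of at least 50% relative to the plate's high and low controls in the primary single-dose screen; inactive means activation below 50%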;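 further: compound incubated with DTT at 0.8 mM final as the reducing agent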
Starred values were filed as active, the others as inactive; . = not tested or not shown. This excerpt belongs to a sample that is enriched for hits.

SMILES | MPTP inh | T cruzi inh | Lmaj promast | Hep lipid drop | Redox H2O2 prof
CCOc1ccc2[nH]c(=O)c(CN(CCN3CCCC3)C(=S)Nc3ccccc3OCC)cc2c1 | -2 | 13 | 98* | -41 | -1
O=C(NCCCN1CCOCC1)c1csc2c1CCCC2 | -1 | 1 | 85* | . | 0
COC(=O)C1=CN(Cc2cccs2)C=C(C(=O)OC)C1c1cccc(Cl)c1 | 0 | 22 | -2 | -22 | 0
CN1CCN(C(CNC(=O)c2ccc(Br)o2)c2ccc(F)cc2)CC1 (configuration not stated) | 0 | 62* | . | . | .
O=C(COC(=O)CN1C(=O)C2CC=CCC2C1=O)Nc1cccc([N+](=O)[O-])c1 (configuration not stated) | -2 | . | . | . | .
COc1ccc(/C=N/N2CCOCC2)cc1COc1ccc(F)cc1 | 0 | 8 | 3 | 8 | -1
COc1ccc(-c2cc(C(F)(F)F)c(C#N)c(SCC(=O)Nc3ccc(C)cc3)n2)cc1 | 6 | -8 | 0 | 5 | 0
COc1cc(CNc2ncnc3c2ncn3[C@H]2CN(Cc3cccc4ccccc34)C[C@@H](CO)O2)cc(OC)c1OC | 0 | . | . | . | .
O=c1c(-c2cccs2)nc2ccccc2n1C(c1ccccn1)c1nc2ccccc2[nH]1 (configuration not stated) | 4 | . | . | . | .
CC1=NN(c2ccc(C)cc2)C(=O)/C1=C\C=C\c1ccccc1 | 2 | -9 | 100* | -15 | 0
C[C@@H](C[C@@H](O)[C@H](O)C(C)(C)O)[C@@H]1CC[C@]2(C)C3=CC[C@H]4C(C)(C)C(=O)CC[C@]4(C)[C@H]3CC[C@@]12C | 5 | 48 | 92* | -4 | 1
CCOc1ccc(NS(=O)(=O)c2ccc(C(=O)NCC(c3ccco3)N3CCCCC3)cc2)cc1 (configuration not stated) | 1 | . | . | . | .
COc1cc2[nH]c(=S)nc(NCCc3ccc(C)cc3)c2cc1OC | 5 | . | 97* | 5 | 1
CC(C)c1ccc(NC(=O)c2cc3c(=O)n(C)c4ccccc4c3n2C)cc1 | 0 | 60* | . | -39 | .
COc1ccc(CCNC(=O)c2nn(C)cc2Cl)cc1 | -1 | -5 | -2 | -27 | 1
O=C(Nc1nc2c(F)cc(F)cc2s1)c1ccccn1 | 0 | 61* | 98* | -67 | 0
CCC(=O)Nc1ccc(NC(=S)NC(=O)/C=C/c2ccccc2)cc1 | -2 | -11 | 81* | -2 | 0
CN(C)C1=NCCN1CCc1ccc(F)cc1 | -1 | . | . | . | .
CC(C)n1nc(C(=O)Nc2ccccc2N2CCOCC2)c2ccccc2c1=O | 0 | 22 | 87* | 0 | .
Cc1ccccc1Cn1c(CN2CCc3ccccc3C2)nc2c1c(=O)n(C)c(=O)n2C | 0 | 54 | 81* | -37 | 0
O=C(CN1C(=O)COc2ccccc21)N(Cc1cccnc1)Cc1cccc(F)c1 | -3 | 71* | 95* | -17 | 1
Cc1cc2cc(C(c3nnnn3C3CCCC3)N(Cc3cccnc3)Cc3ccco3)c(=O)[nH]c2cc1C (configuration not stated) | -1 | 3 | 50 | 34 | 0
Cc1ccc(-n2c(SCC(=O)N/N=C/c3c(C)nn(-c4ccccc4)c3C)nc3ccccc3c2=O)cc1 | 0 | 36 | 12 | -43 | 0
Cc1ccc(NC(=O)c2cc3c(=O)oc4ccc(C)cc4c3s2)nc1 | . | 3 | . | -6 | .
O=C(O)CCC(=O)Nc1ccccc1C(=O)NCc1ccccc1 | -2 | 11 | 51* | 1 | 0
OC1CCN(C(=S)NCCc2ccccc2)CC1 | -1 | -6 | -5 | -2 | 0
c1ccc(NC2=NCCN2CCCC2CCCCC2)cc1 | 11 | . | . | . | .
COc1ccc(NCc2ccc(OC)c(Cn3ccnc3)c2)c(OC)c1 | 0 | 56* | . | . | .
